Results as given in PubChem BioAssay.
Activity calls are given as the source filed them.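 The calls were made as follows, unless noted: active = Her2 level under about 52% in both replicate screens, with viability over 70% of control (limit read from the data); inconclusive = Her2 under the limit in one screen only, or viability under 70%; inactive = Her2 level above the set limit.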

What was measured:
[1] = Her2 expression decrease, cell viability multiplex – SKBR3 breast tumor cells, AlphaScreen, ATP viability, primary screen (AID 461); conditions: SKBR3 Her2 protein level, 18-24 h, measured here: SKBR3 viability, ATP luminescence, at 10 µM;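 as to Her2 level: lower value means less Her2 protein in the cells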;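 as to viability: percent of carrier control wells set as 100% viability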
[2] = biological target: Receptor tyrosine-protein kinase erbB-2 (Homo sapiens) (UniProt P04626); assay: as above; conditions: 18-24 h, at 10 µM, stronger effect = lower value
[3] = reduced viability of SK-BR-3 breast cancer cells – cell-based, 24 h, human, pilot screen (AID 572;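 active = viability at or below 10% of carrier control in both of two separate runs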;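 also: compound exposure lasted between 18 and 24 h rather than exactly 24 h; 100% = carrier-treated control wells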); conditions: SK-BR-3 viability, CellTiter-Glo luminescence, at 10 µM, stronger effect = lower value
[4] = HUVEC growth inhibition – cell-based, human, primary screen (AID 575;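 active = viability at or below 30% in both replicate assays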;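 also: 100% = median of untreated cell wells with 0.1% DMSO on each plate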); conditions: HUVEC proliferation, CellTiter-Glo luminescence, 72 h; at 10 µM; stronger effect = lower value
Procedure, shortened: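 Material: primary human umbilical vein endothelial cells / Schedule: 72 h exposure, 37 °C, 5% CO2, 30 min RT equilibration / Signal: ATP-based CellTiter-Glo luminescent read / Read-out basis: percent of median DMSO-control luminescence / Control set: 32 DMSO-only cell-control wells (high), 32 MePR drug-control wells (low) per plate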

[5] = H69AR cell proliferation blockers – human, duplicate replicates, primary screen (AID 580;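 active = viability at or under a set limit in both replicates, limit being median viability minus 3 SD, cut at about 48% in these data, passing the limit was not always enough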;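 also: 100% = mean luminescence of untreated wells and 0% = no signal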); conditions: H69AR lung tumor cells viability, ATP luminescence, 72 h; at 10 µM; stronger effect = lower value
[6] = MRP1 drug-resistance reversers in H69AR cells – cell-based, doxorubicin co-treatment, pilot screen (AID 601;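 active = viability loss from added drug above about 55%, and viability with drug at most 40%, in both replicates, limit read from the data, passing the limit was not always enough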); conditions: CellTiter-Glo, 72 h, at 10 µM; for differential viability (reversal): stronger effect = higher value
[7] = yeast transport mutant growth inhibition pilot in 384-well plates, post-Golgi transport modulator project (AID 636; in the data active = inhibition above about 31%); conditions: absorbance 615 nm, about 18 h, stronger effect = higher value
[8] = growth suppression of yeast trafficking mutant, preliminary HTS, modulators of trafficking downstream of Golgi apparatus project, 1536-format plate, OD 615 nm (AID 637; in the data active = inhibition above about 30%); conditions: yeast transport mutant growth, absorbance 615 nm, 18 h; stronger effect = higher value
[9] = H69AR cells + 2 uM doxorubicin, measured here: viability with 2 uM doxorubicin, stronger effect = lower value
[10] = H69AR cells, compound alone cytotoxicity

Sequence of Receptor tyrosine-protein kinase erbB-2 (Homo sapiens) (P04626 whole entry, looked up): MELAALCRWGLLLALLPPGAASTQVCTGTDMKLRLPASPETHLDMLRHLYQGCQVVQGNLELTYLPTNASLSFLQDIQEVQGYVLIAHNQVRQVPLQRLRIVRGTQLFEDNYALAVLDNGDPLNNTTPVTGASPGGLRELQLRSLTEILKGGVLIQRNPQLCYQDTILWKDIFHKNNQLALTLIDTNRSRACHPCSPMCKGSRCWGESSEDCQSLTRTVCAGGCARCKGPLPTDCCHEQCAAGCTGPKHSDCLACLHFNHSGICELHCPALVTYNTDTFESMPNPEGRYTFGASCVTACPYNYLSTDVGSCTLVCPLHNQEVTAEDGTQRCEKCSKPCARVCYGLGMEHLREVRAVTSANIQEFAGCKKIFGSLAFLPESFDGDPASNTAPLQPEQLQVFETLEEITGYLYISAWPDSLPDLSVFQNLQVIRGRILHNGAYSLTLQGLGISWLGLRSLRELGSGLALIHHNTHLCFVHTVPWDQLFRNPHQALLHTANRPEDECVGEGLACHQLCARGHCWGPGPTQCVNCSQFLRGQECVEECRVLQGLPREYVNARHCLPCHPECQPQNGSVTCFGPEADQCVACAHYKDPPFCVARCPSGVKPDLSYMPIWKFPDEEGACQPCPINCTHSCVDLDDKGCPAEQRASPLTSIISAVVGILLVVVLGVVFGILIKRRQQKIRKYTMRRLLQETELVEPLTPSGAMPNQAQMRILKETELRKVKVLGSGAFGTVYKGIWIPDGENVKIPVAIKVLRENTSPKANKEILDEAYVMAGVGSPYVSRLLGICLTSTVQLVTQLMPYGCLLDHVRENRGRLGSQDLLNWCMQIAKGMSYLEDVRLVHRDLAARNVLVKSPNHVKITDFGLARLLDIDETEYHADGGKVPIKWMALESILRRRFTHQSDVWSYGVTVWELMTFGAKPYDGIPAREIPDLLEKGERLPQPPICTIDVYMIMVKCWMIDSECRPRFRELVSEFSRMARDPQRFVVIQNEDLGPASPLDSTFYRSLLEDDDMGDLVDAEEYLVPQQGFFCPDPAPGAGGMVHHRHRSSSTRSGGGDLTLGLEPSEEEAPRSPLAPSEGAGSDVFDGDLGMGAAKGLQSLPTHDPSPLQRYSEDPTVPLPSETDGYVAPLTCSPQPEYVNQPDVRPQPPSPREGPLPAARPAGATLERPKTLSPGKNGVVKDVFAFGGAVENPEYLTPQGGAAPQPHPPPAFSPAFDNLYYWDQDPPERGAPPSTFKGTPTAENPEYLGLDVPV

Structure (SMILES)	viability [1] [%]	Her2 level [2]	viability [3]	viability [4]	viability [5]	differential viability (reversal) ([6]; H69AR cells + 2 uM doxorubicin)	viability [6, 9] [%]	viability [6, 10] [%]	inhibition [7]	inhibition [8]
CCN(c1cccc(C(F)(F)F)c1)S(=O)(=O)c1ccc2c(c1)CCN2C(=O)C1CC1	99	120% (inactive)	99% (inactive)	65.8% (inactive)	82.5% (inactive)	-0.405% (inactive)	82.9	82.5	-3.42% (inactive)	-1% (inactive)
CC(C)(C)C(=O)CCN1C(=O)C2(OCCO2)c2ccccc21	104	106% (inactive)	104% (inactive)	83.9% (inactive)	103% (inactive)	9.06% (inactive)	94.1	103	-1.82% (inactive)	-2.3% (inactive)
CCOC(=O)c1oc2ccccc2c1NC(=O)COC	108	91.5% (inactive)	108% (inactive)	99.5% (inactive)	102% (inactive)	9.07% (inactive)	93.2	102	-4.73% (inactive)	-3.93% (inactive)
CC(=O)N1CCN(c2ccc(S(=O)(=O)N3CCCCC3)cn2)CC1	97	89.5% (inactive)	97% (inactive)	101% (inactive)	88.6% (inactive)	3.99% (inactive)	84.6	88.6	-0.39% (inactive)	-0.16% (inactive)
COc1cc2c(C)nc(C)c(C#N)c2cc1OC	111	93.5% (inactive)	111% (inactive)	66.4% (inactive)	86.6% (inactive)	10.1% (inactive)	76.5	86.6	-6% (inactive)	-2.74% (inactive)
CC1Cc2ccccc2N1C(=O)CSc1nnc2n1C(C)(C)Cc1ccccc1-2 (stereo not given)	79	105% (inactive)	79% (inactive)	71.8% (inactive)	82.4% (inactive)	-7.96% (inactive)	90.4	82.4	-6.4% (inactive)	-7.3% (inactive)
CCOC(=O)Nc1cc(OCC)c(NC(=O)C2CC2)cc1OCC	97	112% (inactive)	97% (inactive)	111% (inactive)	100% (inactive)	12.8% (inactive)	87.3	100	-6.13% (inactive)	-4.26% (inactive)
CC(Oc1ccccc1)C(=O)N1CCCc2ccccc21 (stereo not given)	101	104% (inactive)	101% (inactive)	95.4% (inactive)	94.3% (inactive)	4.51% (inactive)	89.8	94.3	-1.76% (inactive)	-4.33% (inactive)
O=C(c1ccc(Cl)c(Cl)c1)N1CCOCC1	102	103% (inactive)	102% (inactive)	91.7% (inactive)	92.3% (inactive)	-5.39% (inactive)	97.7	92.3	-0.66% (inactive)	-10.8% (inactive)
O=C(c1cnsn1)N1CCN(c2ccccn2)CC1	122	75% (inactive)	122% (inactive)	100% (inactive)	102% (inactive)	10.7% (inactive)	91.7	102	-0.66% (inactive)	-5.87% (inactive)
CCOC(=O)CSC1=Nc2ccccc2C2=NC(CC(=O)NCc3ccc(OC)cc3)C(=O)N12 (stereo not given)	117	89% (inactive)	117% (inactive)	83% (inactive)	99.7% (inactive)	2.4% (inactive)	97.3	99.7	-4.21% (inactive)	-1.27% (inactive)
CCCCN(CC)S(=O)(=O)c1ccc2c(c1)CCCN2C(C)=O	88	79.5% (inactive)	88% (inactive)	88.9% (inactive)	104% (inactive)	0.71% (inactive)	103	104	-2.37% (inactive)	0.48% (inactive)
Cc1cc(C)cc(NS(=O)(=O)c2ccc3[nH]cc(C(=O)NCc4ccco4)c(=O)c3c2)c1	97	87% (inactive)	97% (inactive)	19% (active)	41.1% (active)	-35.9% (inactive)	77	41.1	-5.39% (inactive)	1.45% (inactive)
Cc1occc1C(=O)Nc1ccccc1NC(=O)c1ccoc1C	96.5	101% (inactive)	96.5% (inactive)	90.9% (inactive)	100% (inactive)	8.43% (inactive)	92	100	-4.67% (inactive)	0.48% (inactive)
O=C1CCCC2=C1C1(CCCC1)N=C(Nc1nc3ccccc3s1)N2	99.5	80% (inactive)	99.5% (inactive)	62.8% (inactive)	79.5% (inactive)	11.3% (inactive)	68.2	79.5	-4.21% (inactive)	-2.33% (inactive)
O=C(CCn1c(=S)[nH]c2ccccc2c1=O)NCC1CCCO1 (stereo not given)	118	100% (inactive)	118% (inactive)	111% (inactive)	98.2% (inactive)	6.03% (inactive)	92.2	98.2	-6.13% (inactive)	0.66% (inactive)

Structure (SMILES)	viability [1] [%]	Her2 level [2]	viability [3]	viability [4]	viability [5]	differential viability (reversal) ([6]; H69AR cells + 2 uM doxorubicin)	viability [6, 9] [%]	viability [6, 10] [%]	inhibition [7]	inhibition [8]
O=C1CCNc2cc3ccccc3cc21	73.5	84% (inactive)	73.5% (inactive)	61.7% (inactive)	70.5% (inactive)	0.425% (inactive)	70	70.5	-8.9% (inactive)	1.27% (inactive)
Cc1cc(C)n2cc(CSc3nnnn3C)nc2n1	84.5	92% (inactive)	84.5% (inactive)	87.8% (inactive)	85.7% (inactive)	-0.355% (inactive)	86	85.7	0.51% (inactive)	6.17% (inactive)
O=C(Cn1nnc2ccccc2c1=O)NC1CCCc2ccccc21 (stereo not given)	77	97.5% (inactive)	77% (inactive)	101% (inactive)	103% (inactive)	7.25% (inactive)	95.4	103	-2.67% (inactive)	4.68% (inactive)
CCOC(=O)N1CCN(C(=O)CSc2nnc(Cc3ccccc3)o2)CC1	92.5	102% (inactive)	92.5% (inactive)	76% (inactive)	103% (inactive)	25.7% (inactive)	77.2	103	0.27% (inactive)	1.97% (inactive)
CN1CC[n+]2cnc3ccccc3c21	100	92% (inactive)	100% (inactive)	108% (inactive)	97.3% (inactive)	8.2% (inactive)	89.1	97.3	-2.24% (inactive)	6.23% (inactive)
c1cn(C23CC4CC(CC(C4)C2)C3)cn1	113	88% (inactive)	113% (inactive)	104% (inactive)	92.3% (inactive)	8.21% (inactive)	84.1	92.3	-5.6% (inactive)	1.94% (inactive)
Cc1ccc(CN2C(=O)CCC2C(=O)NC2CCCC2)cc1 (stereo not given)	132	95.5% (inactive)	132% (inactive)	94.3% (inactive)	94.1% (inactive)	-1.04% (inactive)	95.1	94.1	-6.13% (inactive)	4.59% (inactive)
CN(C)c1nc(Nc2ccc(Cl)cc2)nc(OCC#N)n1	105	80.5% (inactive)	105% (inactive)	63.2% (inactive)	81.8% (inactive)	-14.6% (inactive)	96.3	81.8	-0.26% (inactive)	11% (inactive)
Cc1nc(C)c(C(=O)C2=C(O)C(=O)N(CCN3CCOCC3)C2c2cccnc2)s1 (stereo not given)	104	93% (inactive)	104% (inactive)	99.1% (inactive)	97.4% (inactive)	10.4% (inactive)	87	97.4	-3.95% (inactive)	12.9% (inactive)
Cc1ccccc1CNS(=O)(=O)c1ccc2c(c1)OCCO2	95.5	104% (inactive)	95.5% (inactive)	83.6% (inactive)	109% (inactive)	17.3% (inactive)	92	109	-5.47% (inactive)	-6.77% (inactive)
Cc1cccc(N2CCN(C(=O)c3cc4c(=O)[nH]c5ccccc5c4n3C)CC2)c1C	72.5	57.5% (inactive)	72.5% (inactive)	65.5% (inactive)	95.9% (inactive)	13% (inactive)	82.9	95.9	-3.33% (inactive)	11% (inactive)
CCN(CC)c1ncc(C)c(=O)[nH]1	103	106% (inactive)	103% (inactive)	105% (inactive)	88.8% (inactive)	-5.64% (inactive)	94.5	88.8	-3.47% (inactive)	19% (inactive)
Cc1ccc(OC(=O)CCc2c(C)nc3ncnn3c2C)cc1	102	96.5% (inactive)	102% (inactive)	95.9% (inactive)	87.1% (inactive)	5.46% (inactive)	81.7	87.1	3.29% (inactive)	-9.09% (inactive)
Cn1c(=O)[nH]c(=O)c2c1nc(N(CCO)Cc1ccccc1)n2Cc1ccccc1Cl	90.5	82.5% (inactive)	90.5% (inactive)	80.2% (inactive)	81.6% (inactive)	26% (inactive)	55.6	81.6	-5.47% (inactive)	3.44% (inactive)
Cc1ccc(S(=O)(=O)N[C@@H](C)C(=O)N2CCC(C(=O)N3CCC[C@H]3C(=O)O)CC2)cc1	98	100% (inactive)	98% (inactive)	88.7% (inactive)	102% (inactive)	8.07% (inactive)	93.6	102	-4.4% (inactive)	1.31% (inactive)
CN1CCCN(C(=O)c2cc(=O)[nH]c3ccccc23)c2nc3ccccc3nc21	114	90% (inactive)	114% (inactive)	84.2% (inactive)	79.9% (inactive)	0.575% (inactive)	79.3	79.9	-4.93% (inactive)	-2.79% (inactive)
